Source: PMC5908246 (Cell reports, 2018)
“Also recorded” adds a separate entry of the source. Like-named read-outs stand apart in the source and are kept apart here. No end group written: not given here.

Experiments:
[1] = molecular target: Med15 activator-binding domain 1 (ABD1) (S. cerevisiae (yeast)) (UniProt P19659); experiment: ITC
[2] = molecular target: T1, Med15 ABD1 (Saccharomyces cerevisiae, UniProt P19659); conditions: ITC; 20 mM KH2PO4 (pH 7.5), 200 mM KCl; cAD; ref Brzovic et al., 2011; cited from earlier work
T1 sequence (P19659 158-238 limits assumed): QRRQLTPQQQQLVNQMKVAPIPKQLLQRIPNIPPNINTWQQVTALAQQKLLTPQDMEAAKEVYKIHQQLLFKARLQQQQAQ

[3] = molecular target: T1, Med15 ABD1; conditions: ref Brzovic et al., 2011; cited from earlier work
[4] = molecular target: T2, Med15 ABD2 (Saccharomyces cerevisiae, UniProt P19659); experiment: ITC binding, Med15 ABD2; set-up: species or system S. cerevisiae; conditions: 20 mM KH2PO4 (pH 7.5), 200 mM KCl, nAD 0.111 mM vs ABD2 1.60 mM, ABD2 0.224 mM vs cAD 2.35 mM, not measurable due to weak binding or low heats of binding
T2 sequence (P19659 277-368): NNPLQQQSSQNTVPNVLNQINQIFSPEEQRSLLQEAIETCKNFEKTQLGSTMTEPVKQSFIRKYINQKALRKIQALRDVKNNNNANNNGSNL

[5] = molecular target: T3, Med15 KIX (Saccharomyces cerevisiae, UniProt P19659); conditions: FP; Oregon Green 488-labeled Gcn4 peptide; ref Herbig et al., 2010; cited from earlier work
T3 sequence (P19659 6-91): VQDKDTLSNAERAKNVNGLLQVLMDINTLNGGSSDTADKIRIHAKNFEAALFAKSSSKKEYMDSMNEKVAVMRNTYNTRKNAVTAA

[6] = molecular target: T2, Med15 ABD2; experiment: Fluorescence polarization binding, Med15 ABD2; set-up: species or system S. cerevisiae
Summary of the method: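 Gcn4 AD peptides (nAD, cAD, tAD) labelled with Oregon Green 488 were titrated with Med15 ABD2, giving 15 concentrations spanning 0–250 μM for tAD. Proteins were size-exclusion purified into 20 mM KH2PO4 (pH 7.5), 200 mM KCl. Polarization was measured on a Beacon 2000. Kd was fitted with a one-site total binding model including a nonspecific term and background.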

[7] = molecular target: T4, Med15 ABD3 (Saccharomyces cerevisiae, UniProt P19659); experiment: ITC binding, Med15 ABD3; set-up: species or system S. cerevisiae; conditions: 20 mM KH2PO4 (pH 7.5), 200 mM KCl; for Kd: nAD 0.111 mM vs ABD3 1.12 mM, ABD3 0.236 mM vs cAD 2.35 mM, single binding site model
T4 sequence (P19659 484-651): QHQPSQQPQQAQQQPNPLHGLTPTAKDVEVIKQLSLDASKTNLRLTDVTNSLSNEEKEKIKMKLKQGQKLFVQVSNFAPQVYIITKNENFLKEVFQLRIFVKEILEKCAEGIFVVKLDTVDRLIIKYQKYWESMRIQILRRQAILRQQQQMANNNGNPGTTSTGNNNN
Summary of the method: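 ITC was run on a MicroCal ITC200 in 20 mM KH2PO4 (pH 7.5), 200 mM KCl. In one run, Gcn4 nAD in the cell (0.111 mM) was titrated with Med15 ABD3 from the syringe (1.12 mM). In the other, ABD3 in the cell (0.236 mM) was titrated with Gcn4 cAD (2.35 mM). Data were fitted with a single binding site model.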

[8] = molecular target: T1, Med15 ABD1; experiment: NMR competition: unlabeled cAD added to 15N-tAD + ABD1; assay type: binding, S. cerevisiae; conditions: (1H,15N)-HSQC
[9] = molecular target: Gcn4 tAD (residues 1–134) labeled with Oregon Green 488 (S. cerevisiae) (UniProt P03069); experiment: fluorescence polarisation
[10] = molecular target: Gcn4 N-terminal activation domain (nAD; residues 1–100) (S. cerevisiae) (UniProt P03069); experiment: ITC
[11] = molecular target: Gcn4 cAD (residues 101–134) labeled with Oregon Green 488 (S. cerevisiae) (UniProt P03069); experiment: fluorescence polarisation
[12] = tested on: Med15 KIX123; experiment: Fluorescence polarization binding, Med15 KIX123; set-up: species or system S. cerevisiae; conditions: KIX123 vs ABD123
Summary of the method: (§1)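 Gcn4 tAD peptide labelled with Oregon Green 488 was titrated with 15 Med15 concentrations spanning 0–250 μM (ABD123 or KIX123). Proteins were in 20 mM KH2PO4 (pH 7.5), 200 mM KCl. Polarization was read on a Beacon 2000. Kd came from non-linear regression to a one-site total binding model (Bmax·X/(Kd+X) + NS·X + background).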

[13] = molecular target: T5, Med15 ABD123 (Saccharomyces cerevisiae, UniProt P19659, DEL239-272/DEL373-483); experiment: Fluorescence polarization binding, Med15 ABD123; set-up: species or system S. cerevisiae; conditions: tAD binding to ABD123
T5 sequence (P19659 with tags, fused parts or gaps DEL239-272/DEL373-483): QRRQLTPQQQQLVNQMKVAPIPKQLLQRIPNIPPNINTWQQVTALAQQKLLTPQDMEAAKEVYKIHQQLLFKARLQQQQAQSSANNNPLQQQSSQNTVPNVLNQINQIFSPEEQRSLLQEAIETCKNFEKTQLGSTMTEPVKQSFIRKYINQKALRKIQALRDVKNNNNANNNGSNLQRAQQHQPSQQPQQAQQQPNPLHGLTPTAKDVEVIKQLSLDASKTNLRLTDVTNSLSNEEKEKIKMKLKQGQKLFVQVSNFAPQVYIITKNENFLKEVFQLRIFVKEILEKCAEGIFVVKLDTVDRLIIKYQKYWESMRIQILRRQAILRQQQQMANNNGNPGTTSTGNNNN
Summary of the method: as §1

[14] = tested on: individual Med15 ABDs; experiment: ITC and/or FP binding to individual Med15 ABDs; set-up: species or system S. cerevisiae
Summary of the method: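 Med15 ABD and Gcn4 AD proteins came from E. coli BL21(DE3) RIL and were polished by size exclusion into 20 mM KH₂PO₄ (pH 7.5), 200 mM KCl; concentrations were set by UV-Vis. FP used Oregon Green 488-labelled Gcn4 peptides, with 15 Med15 concentrations (0–250 µM) against tAD and 0–225 µM ABD3 against cAD. FP data were fit to a one-site total binding model with a nonspecific term. ITC data were fit to a single-site model.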

[15] = molecular target: T2, Med15 ABD2; experiment: NMR secondary structure propensity upon binding ABD2; set-up: species or system S. cerevisiae; conditions: bound to ABD2, saturating; backbone chemical shifts, ncSPC; 25°C
Summary of the method: (§2)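 ¹³C,¹⁵N-labelled Gcn4 nAD was titrated with unlabelled Med15 ABD at ~200 μM labelled sample. Bound-state assignments were checked by triple-resonance experiments. Secondary structure propensity came from backbone chemical shifts via ncSPC.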

[16] = molecular target: T2, Med15 ABD2; conditions: FP; Oregon Green 488-labeled Gcn4 peptide; ref Herbig et al., 2010; cited from earlier work
[17] = molecular target: T1, Med15 ABD1; experiment: ITC binding, Med15 ABD1; set-up: species or system S. cerevisiae; conditions: 200 mM KCl
Summary of the method: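 ITC was run on a MicroCal ITC200 in 20 mM KH2PO4 (pH 7.5), 200 mM KCl. Med15 ABD1 in the cell (0.150 mM) was titrated with Gcn4 nAD from the syringe (1.50 mM). Thermodynamic parameters came from a single binding site model fit.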

[18] = tested on: Med15 KIX domain (in KIX123); experiment: EDC crosslinking-MS, KIX123-tAD, links to KIX; assay type: binding, S. cerevisiae; conditions: EDC 7.5 mM, Sulfo-NHS 2 mM, 2 hr, room temperature; Gcn4 1–140
Summary of the method: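 Gcn4 AD and KIX123 were purified by size exclusion into PBS (pH 7.2) and cross-linked for 2 hr at room temperature. Samples were reduced (50 mM TCEP, 8 M urea, 37°C, 15 min), alkylated (15 mM iodoacetamide, dark, 37°C, 1 hr), diluted 10-fold in 100 mM ammonium bicarbonate and digested overnight at 37°C with trypsin (1:15 w/w). After C18 cleanup, peptides were run on an Orbitrap Elite with HCD and a 90 min 5–40% ACN gradient. pLink and Nexus searches used 5% FDR, and a crosslink required ≥4 consecutive b/y ions per peptide.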

[19] = molecular target: T1, Med15 ABD1; conditions: FP; Oregon Green 488-labeled Gcn4 peptide; ref Herbig et al., 2010; cited from earlier work
[20] = molecular target: T4, Med15 ABD3; conditions: FP; Oregon Green 488-labeled Gcn4 peptide; ref Herbig et al., 2010; cited from earlier work
[21] = molecular target: T5, Med15 ABD123; conditions: FP; Oregon Green 488-labeled Gcn4 peptide; ref Herbig et al., 2010; cited from earlier work
[22] = molecular target: T1, Med15 ABD1; experiment: NMR secondary structure propensity upon binding ABD1; set-up: species or system S. cerevisiae; conditions: bound to ABD1; backbone chemical shifts, ncSPC; 25°C
Summary of the method: as §2

Gcn4 N-terminal activation domain (nAD; residues 1–100) (from UniProt P03069 1-100) (domain or fragment)
Kd [1]: 10.8 µM
dH [1]: 10.3 kJ/mol

STDSTPMFEYENLEDNSKEWTSLFDNDIPVTTDD [cAD]
ΔS [2]: 4.58 cal/mol/deg
helical structure upon ABD1 binding, residues 117–125 [3]: adopt helical structure
Kd [4]: unable to measure
Kd [5]: neither nAD nor cAD showed detectable KIX binding; also recorded: unable to measure
weaker binding (cAD to ABD2) than the other pairwise interactions [6]: ~ 10 fold
affinity for ABD2 (in words) ([6]; compared with nAD or tAD): substantially weaker affinity
Kd [7]: unable to measure
competition with 15N-tAD for ABD1 [8]: cAD can compete off both cAD and nAD residues

Med15 activator-binding domain 2 (ABD2; residues 277–368) (from UniProt P19659 277-368) (domain or fragment)
Kd [9]: 19.5 µM

Med15 158–651 Δ239–272, Δ373–483 (ABD123) (from UniProt P19659 158-651) (domain or fragment)
Kd [9]: 0.109 µM

Med15 activator-binding domain 1 (ABD1) (from UniProt P19659 158-238) (domain or fragment)
Kd [9]: 2.66 µM

Med15 activator-binding domain 3 (ABD3; Med15 484–651) (from UniProt P19659 484-651) (domain or fragment)
Kd [10]: 23.9 µM
dH [10]: 29.4 kJ/mol
Kd [11]: 13.9 µM
Kd [9]: 4.4 µM

B1: tAD: tandem AD polypeptide, Gcn4 residues 1–134 (1–140 in crosslinking) (protein, UniProt P03069 1-134, looked up, fragment)
chain: MSEYQPSLFALNPMGFSPLDGSKSTNENVSASTSTAKPMVGQLIFDKFIKTEEDPIIKQDTPSNLDFDFALPQTATAPDAKTVLPIPELDDAVVESFFSSSTDSTPMFEYENLEDNSKEWTSLFDNDIPVTTDD
increase of Gcn4 affinity by presence of KIX along with ABD1,2,3 [12]: ~ 30%
higher affinity than the strongest piecemeal interaction [13]: about 20 fold
affinity for individual ABDs (in words) [14]: affinity close to the stronger of the individual nAD or cAD interactions

B2: nAD: N-terminal activation domain of Gcn4, residues 1–100 (protein, UniProt P03069 1-100, looked up, fragment)
chain: MSEYQPSLFALNPMGFSPLDGSKSTNENVSASTSTAKPMVGQLIFDKFIKTEEDPIIKQDTPSNLDFDFALPQTATAPDAKTVLPIPELDDAVVESFFSS
helical content of C-terminal hydrophobic cluster (residues 94–98) [15]: ~ 25%
Kd [16]: 21.8 ± 3.8 µM
ΔH ([17]; 20 mM KH2PO4 (pH 7.5), nAD): 2,454 ± 78 cal/mol
ΔS ([17]; 20 mM KH2PO4 (pH 7.5), nAD): 31.0 cal/mol/deg
Kd ([17]; Microcal ITC200, 20 mM KH2PO4 (pH 7.5), cell ABD1 0.150 mM, syringe nAD 1.50 mM, single binding site model): 10.8 ± 1.5 µM
Kd [4]: unable to measure
Kd [5]: neither nAD nor cAD showed detectable KIX binding; also recorded: unable to measure
crosslinks to Med15 KIX domain [18]: crosslinks extensively to Gcn4 in the large complex, mainly to nAD
Kd [19]: 3.3 ± 0.5 µM
Kd [20]: 2.6 ± 0.4 µM
Kd [21]: 0.36 ± 0.02 µM
ΔH [7]: 7,015 ± 221 cal/mol
Kd [7]: 23.9 ± 2 µM
helical content of the other three nAD hydrophobic clusters [22]: < 20%
